# From ChEMBL document CHEMBL1144425, “Design of benzophenone-containing photoactivatable linear vasopressin antagonists: pharmacological and photoreactive properties” (J Med Chem, 2005)
# Target: Vasopressin V1a receptor (Homo sapiens, UniProt P37288)
# Experiment: Binding affinity against human vasopressin V1a receptor expressed in CHO cells
# Format: cell-based
# Details: not given
# How it was run: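 Competition binding on membranes of CHO cells expressing the human V1a receptor (2 to 3 µg protein). Each compound was tested at 10^-12 to 10^-6 M against a radioiodinated linear antagonist (45-80 pM). Incubation was 1 h at 30 °C in 50 mM Tris, 5 mM MgCl2, pH 7.4, with 1 mg/mL BSA, in triplicate, then GF/C filtration. Data were fitted by nonlinear least-squares regression.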
# Sequence of Vasopressin V1a receptor (Homo sapiens, UniProt P37288) (P37288 whole entry): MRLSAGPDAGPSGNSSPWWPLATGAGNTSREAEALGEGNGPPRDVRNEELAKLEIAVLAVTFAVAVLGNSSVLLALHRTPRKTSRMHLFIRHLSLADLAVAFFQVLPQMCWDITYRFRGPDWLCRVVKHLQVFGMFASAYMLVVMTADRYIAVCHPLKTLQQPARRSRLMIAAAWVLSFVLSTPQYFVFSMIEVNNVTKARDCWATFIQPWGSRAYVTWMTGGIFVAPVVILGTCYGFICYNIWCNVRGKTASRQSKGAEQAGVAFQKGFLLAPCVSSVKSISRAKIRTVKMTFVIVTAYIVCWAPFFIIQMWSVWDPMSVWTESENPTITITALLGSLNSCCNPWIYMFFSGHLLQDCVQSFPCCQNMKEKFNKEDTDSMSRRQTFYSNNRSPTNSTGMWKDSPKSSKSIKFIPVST
row,Ki [nM],SMILES
1,0.8,NC(=O)CC[C@H](NC(=O)[C@H](Cc1ccccc1)NC(=O)[C@@H](Cc1ccc(C(=O)c2ccccc2)cc1)NC(=O)Cc1ccccc1)C(=O)N[C@@H](CC(N)=O)C(=O)N[C@@H](CCCN=C(N)N)C(=O)N1CCC[C@H]1C(=O)N[C@@H](CCCN=C(N)N)C(=O)N[C@@H](Cc1ccc(O)c(I)c1)C(N)=O
2,18,COc1ccc(C[C@@H](NC(=O)c2ccc(C(=O)c3ccccc3)cc2)C(=O)N[C@@H](Cc2ccccc2)C(=O)N[C@@H](CCC(N)=O)C(=O)N[C@@H](CC(N)=O)C(=O)N[C@@H](CCCN=C(N)N)C(=O)N2CCC[C@H]2C(=O)N[C@@H](CCCN=C(N)N)C(=O)N[C@@H](Cc2ccc(O)c(I)c2)C(N)=O)cc1
3,2.5,N=C(N)NCCC[C@H](NC(=O)[C@@H]1CCCN1C(=O)[C@H](CCCNC(=N)N)NC(=O)[C@H](CC(N)=O)NC(=O)[C@H](CCC(N)=O)NC(=O)[C@H](Cc1ccccc1)NC(=O)[C@H](Cc1ccc(C(=O)c2ccccc2)cc1)NC(=O)Cc1ccccc1)C(=O)N[C@@H](Cc1ccc(O)c(I)c1)C(N)=O

# Same assay, conditions: cho
row,SMILES,Ki [nM]
1,NC(=O)CC[C@H](NC(=O)[C@H](Cc1ccccc1)NC(=O)[C@H](N)Cc1ccc(C(=O)c2ccccc2)cc1)C(=O)N[C@@H](CC(N)=O)C(=O)N[C@@H](CCCN=C(N)N)C(=O)N1CCC[C@H]1C(=O)N[C@@H](CCCN=C(N)N)C(=O)N[C@@H](Cc1ccc(O)c(I)c1)C(N)=O,20
2,COc1ccc(C[C@@H](NC(=O)CNC(=O)c2ccc(C(=O)c3ccccc3)cc2)C(=O)N[C@@H](Cc2ccccc2)C(=O)N[C@@H](CCC(N)=O)C(=O)N[C@@H](CC(N)=O)C(=O)N[C@@H](CCCCN)C(=O)N2CCC[C@H]2C(=O)N[C@@H](CCCNC(=N)N)C(=O)N[C@@H](Cc2ccc(O)c(I)c2)C(N)=O)cc1,115

# More lines, now with the values ahead:
row,Ki [nM],SMILES
1,148,N=C(N)NCCC[C@H](NC(=O)[C@@H]1CCCN1C(=O)[C@H](CCCNC(=N)N)NC(=O)[C@H](CC(N)=O)NC(=O)[C@H](CCC(N)=O)NC(=O)[C@H](Cc1ccccc1)NC(=O)[C@@H](N)Cc1ccc(C(=O)c2ccccc2)cc1)C(=O)N[C@@H](Cc1ccc(O)c(I)c1)C(N)=O
2,462,COc1ccc(C[C@@H](NC(=O)C(N)Cc2ccc(C(=O)c3ccccc3)cc2)C(=O)N[C@@H](Cc2ccccc2)C(=O)N[C@@H](CCC(N)=O)C(=O)N[C@@H](CC(N)=O)C(=O)N[C@@H](CCCNC(=N)N)C(=O)N2CCC[C@H]2C(=O)N[C@@H](CCCNC(=N)N)C(=O)N[C@@H](Cc2ccc(O)c(I)c2)C(N)=O)cc1 (stereo not given in full)
3,1490,CC(=O)N[C@@H](Cc1ccc(C(=O)c2ccccc2)cc1)C(=O)N[C@@H](Cc1ccccc1)C(=O)N[C@@H](CCC(N)=O)C(=O)N[C@@H](CC(N)=O)C(=O)N[C@@H](CCCNC(=N)N)C(=O)N1CCC[C@H]1C(=O)N[C@@H](CCCNC(=N)N)C(=O)N[C@@H](Cc1ccc(O)c(I)c1)C(N)=O
4,24,CC(=O)N[C@H](Cc1ccc(C(=O)c2ccccc2)cc1)C(=O)N[C@@H](Cc1ccccc1)C(=O)N[C@@H](CCC(N)=O)C(=O)N[C@@H](CC(N)=O)C(=O)N[C@@H](CCCNC(=N)N)C(=O)N1CCC[C@H]1C(=O)N[C@@H](CCCNC(=N)N)C(=O)N[C@@H](Cc1ccc(O)c(I)c1)C(N)=O

# Target: Vasopressin V1a receptor (Rattus norvegicus, UniProt P30560)
# Sequence (P30560 whole entry): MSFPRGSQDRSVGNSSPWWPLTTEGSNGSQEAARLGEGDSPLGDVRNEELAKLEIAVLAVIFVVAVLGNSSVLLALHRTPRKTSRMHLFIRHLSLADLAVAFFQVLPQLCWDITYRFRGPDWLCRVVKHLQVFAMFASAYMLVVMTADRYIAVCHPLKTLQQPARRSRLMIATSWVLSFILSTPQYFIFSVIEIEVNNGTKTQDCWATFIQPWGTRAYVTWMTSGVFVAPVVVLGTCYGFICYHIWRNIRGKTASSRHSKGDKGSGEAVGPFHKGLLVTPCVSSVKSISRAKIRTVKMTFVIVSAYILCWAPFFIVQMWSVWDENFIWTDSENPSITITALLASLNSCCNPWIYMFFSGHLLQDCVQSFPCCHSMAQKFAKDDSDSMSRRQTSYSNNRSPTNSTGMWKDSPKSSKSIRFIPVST
# Experiment: Binding affinity against rat vasopressin V1a receptor
# Details: not given
row,Ki [nM],SMILES
1,0.18,COc1ccc(C[C@@H](NC(=O)CCCc2ccc(N=[N+]=[N-])cc2)C(=O)N[C@@H](Cc2ccccc2)C(=O)N[C@@H](CCC(N)=O)C(=O)N[C@@H](CC(N)=O)C(=O)N[C@@H](CCCNC(=N)N)C(=O)N2CCC[C@H]2C(=O)N[C@@H](CCCNC(=N)N)C(=O)N[C@@H](Cc2ccc(O)c(I)c2)C(N)=O)cc1
